Measurements reported in ChEMBL document CHEMBL4177578, “Synthesis, pharmacological activities and molecular docking studies of pyrazolyltriazoles as anti-bacterial and anti-inflammatory agents” (Bioorg Med Chem, 2017).
In brackets after ≈: the same amount, converted by molar mass. Activity calls are given as the source filed them. The calls are words filed in the database; no cut-off is given here.

Key:
Type in all cases: functional
[1] = tested on: Micrococcus luteus; assay: Antimicrobial activity against Micrococcus luteus at 1 mg/ml incubated for 20 to 30 mins followed by incubation for 24 hrs at 37 degC by agar plate method
How it was run: (§1)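 Agar well diffusion on nutrient agar. Plates swabbed with 60 µL inoculum; 8 mm wells loaded with 100 µL of compound at 1.0 mg/mL. Held 20–30 min at 4 °C for diffusion, then 24 h at 37 °C. Inhibition zone diameter read in mm. Triplicate.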

[2] = tested on: Staphylococcus aureus; assay: Antimicrobial activity against Staphylococcus aureus at 1 mg/ml incubated for 20 to 30 mins followed by incubation for 24 hrs at 37 degC by agar plate method; how it was run: as §1
[3] = tested on: Salmonella typhi; assay: Antimicrobial activity against Salmonella typhi at 1 mg/ml incubated for 20 to 30 mins followed by incubation for 24 hrs at 37 degC by agar plate method; settings: for diameter of the inhibition zone (DIZ): Salmonella enterica subsp. enterica serovar Typhi
How it was run: (§2)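 Agar well diffusion on nutrient agar. Plates swabbed with 60 µL inoculum, 8 mm wells loaded with 100 µL sample at 1.0 mg/mL, streptomycin standard and control in separate wells. Plates held 20–30 min at 4 °C for diffusion, then 24 h at 37 °C. Zone diameter read in mm; triplicate.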

[4] = tested on: Salmonella paratyphi; assay: Antimicrobial activity against Salmonella paratyphi at 1 mg/ml incubated for 20 to 30 mins followed by incubation for 24 hrs at 37 degC by agar plate method; settings: for diameter of the inhibition zone (DIZ): Salmonella enterica subsp. enterica serovar Paratyphi A; how it was run: as §2
[5] = tested on: Micrococcus luteus; assay: Antimicrobial activity against Micrococcus luteus incubated for 12 to 16 hrs by tube dilution method
How it was run: (§3)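 Tube dilution, serial from 500 to 1.9 µg/mL, plus drug-free control tube. Each tube inoculated with 1 mL culture at OD 0.2, incubated 37 °C for 12–16 h. MIC is the lowest concentration with no growth by turbidity. MBC is found by plating each tube on nutrient agar: the lowest concentration at which all cells are killed.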

[6] = tested on: Micrococcus luteus; assay: Antimicrobial activity against Micrococcus luteus incubated for 12 to 16 hrs followed by plating in nutrient agar by tube dilution method; how it was run: as §3
[7] = tested on: Salmonella typhi; assay: Antimicrobial activity against Salmonella typhi incubated for 12 to 16 hrs by tube dilution method
How it was run: (§4)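 Broth tube dilution, two-fold serial dilutions from 500 to 1.9 µg/mL plus a drug-free control tube. Each tube inoculated with 1 mL culture at OD 0.2 (~McFarland standard), 37 °C for 12-16 h. Turbidity compared with the control tube. MIC is the lowest concentration giving complete growth inhibition.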

[8] = tested on: Salmonella typhi; assay: Antimicrobial activity against Salmonella typhi incubated for 12 to 16 hrs followed by plating in nutrient agar by tube dilution method
How it was run: (§5)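 After 12-16 h at 37 °C in tube dilution (500 to 1.9 µg/mL; 1 mL inoculum at OD 0.2), the culture from each tube was plated on nutrient agar. MBC is the concentration at which cells are completely killed.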

[9] = tested on: Salmonella paratyphi; assay: Antimicrobial activity against Salmonella paratyphi incubated for 12 to 16 hrs by tube dilution method; how it was run: as §4
[10] = tested on: Salmonella paratyphi; assay: Antimicrobial activity against Salmonella paratyphi incubated for 12 to 16 hrs followed by plating in nutrient agar by tube dilution method; how it was run: as §5
[11] = Anti-inflammatory activity at 50 ug/ml using bovine serum albumin and egg albumin proteins incubated at 37 degC for 20 mins and then heated to 95 degC for 20 mins by UV-visible Spectrophotometry based protein denaturation method
How it was run: (§6)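 Albumin (bovine serum or egg) at 1% in 50 mM sodium phosphate buffer pH 6.4. Mixture is 0.1 ml test sample (1 mg/ml) plus 0.2 ml albumin, made to 5 ml with buffer. Held 37 °C for 20 min, then 95 °C for 20 min. Cooled to room temperature, turbidity read at 660 nm. % inhibition = (Abs control − Abs sample)/Abs control × 100. Triplicate, averaged.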

[12] = Anti-inflammatory activity at 100 ug/ml using bovine serum albumin and egg albumin proteins incubated at 37 degC for 20 mins and then heated to 95 degC for 20 mins by UV-visible Spectrophotometry based protein denaturation method; how it was run: as §6
[13] = Anti-inflammatory activity using bovine serum albumin and egg albumin proteins incubated at 37 degC for 20 mins and then heated to 95 degC for 20 mins by UV-visible Spectrophotometry based protein denaturation method; how it was run: as §6
[14] = Salmonella enterica subsp. enterica serovar Typhi
[15] = Salmonella enterica subsp. enterica serovar Paratyphi A
[16] = Salmonella enterica, read-out: DIZ

Compound | diameter of the inhibition zone (DIZ) [1] | diameter of the inhibition zone (DIZ) [2] | diameter of the inhibition zone (DIZ) [3] | diameter of the inhibition zone (DIZ) [4] | MIC [5] | MBC [6] | MIC [7, 14] | MBC [8, 14] | MIC [9, 15] | MBC [10, 15] | inhibition [11] | inhibition [12] | IC50 [13] | other results
CCOC(=O)c1nnn(Cc2cn(-c3ccccc3)nc2-c2ccccc2)c1C(=O)OCC | inactive | inactive | inactive | inactive | inactive | inactive | inactive | inactive | inactive | inactive | inactive | inactive | Not Active | –
COC(=O)c1nnn(Cc2cn(-c3ccc(C)cc3)nc2-c2ccccc2)c1C(=O)OC | inactive | inactive | inactive | inactive | inactive | inactive | inactive | inactive | inactive | inactive | inactive | inactive | Not Active | –
[N-]=[N+]=NCc1cn(-c2ccccc2)nc1-c1ccc(Cl)cc1Cl | inactive | inactive | inactive | inactive | inactive | inactive | inactive | inactive | inactive | inactive | inactive | inactive | Not Active | –
Cc1ccc(-n2cc(CN=[N+]=[N-])c(-c3ccccc3)n2)cc1 | inactive | inactive | inactive | inactive | inactive | inactive | inactive | inactive | inactive | inactive | inactive | inactive | Not Active | –
Cc1ccc(-n2cc(CN=[N+]=[N-])c(-c3ccccc3)n2)cc1C | inactive | inactive | inactive | inactive | inactive | inactive | inactive | inactive | inactive | inactive | inactive | inactive | Not Active | –
[N-]=[N+]=NCc1cn(-c2ccc(Cl)cc2)nc1-c1ccccc1 | inactive | inactive | inactive | inactive | inactive | inactive | inactive | inactive | inactive | inactive | inactive | inactive | Not Active | –
O=C([O-])Cc1ccccc1Nc1c(Cl)cccc1Cl.[Na+] [DICLOFENAC SODIUM] | – | – | – | – | – | – | – | – | – | – | 66.4% | 93.1% | 53.7 µg/mL | –
Cc1ccc(-c2nn(-c3ccccc3)cc2CN=[N+]=[N-])cc1 | inactive | inactive | inactive | inactive | inactive | inactive | inactive | inactive | inactive | inactive | inactive | inactive | Not Active | –
c1ccc(-c2cn(Cc3cn(-c4ccccc4)nc3-c3ccccc3)nn2)cc1 | inactive | inactive | inactive | inactive | inactive | inactive | inactive | inactive | inactive | inactive | inactive | inactive | Not Active | –
Cc1ccc(-c2nn(-c3ccccc3)cc2Cn2cc(-c3ccccc3)nn2)cc1 | inactive | inactive | inactive | inactive | inactive | inactive | inactive | inactive | inactive | inactive | inactive | inactive | Not Active | –
CCOC(=O)c1nnn(Cc2cn(-c3ccccc3)nc2-c2ccc(C)cc2)c1C(=O)OCC | inactive | inactive | inactive | inactive | inactive | inactive | inactive | inactive | inactive | inactive | inactive | inactive | Not Active | –
Brc1ccc(-c2cn(Cc3cn(-c4ccccc4)nc3-c3ccccc3)nn2)cc1 | inactive | inactive | inactive | inactive | inactive | inactive | inactive | inactive | inactive | inactive | inactive | inactive | Not Active | –
COc1ccc(-c2cn(Cc3cn(-c4ccccc4)nc3-c3ccccc3)nn2)c(C)c1 | inactive | inactive | inactive | inactive | inactive | inactive | inactive | inactive | inactive | inactive | inactive | inactive | Not Active | –
Cc1ccc(-n2cc(Cn3cc(-c4ccccc4)nn3)c(-c3ccccc3)n2)cc1 | inactive | inactive | inactive | inactive | inactive | inactive | inactive | inactive | inactive | inactive | inactive | inactive | Not Active | –
CN[C@@H]1[C@H](O[C@H]2[C@H](O[C@H]3[C@H](O)[C@@H](O)[C@H](N=C(N)N)[C@@H](O)[C@@H]3N=C(N)N)O[C@@H](C)[C@]2(O)C=O)O[C@@H](CO)[C@H](O)[C@H]1O [STREPTOMYCIN] | – | – | – | – | 6.25 µg/mL (≈ 10.7 µM) | 6.25 µg/mL (≈ 10.7 µM) | – | – | – | – | – | – | – | zone of inhibition at 1000 µg/mL ([1]; read-out: DIZ): 22.5 mm; zone of inhibition at 1000 µg/mL ([2]; read-out: DIZ): 20.3 mm; zone of inhibition at 1000 µg/mL [3, 16]: 27 mm; zone of inhibition at 1000 µg/mL [4, 16]: 30 mm; MIC ([7]; Salmonella enterica): 6.25 µg/mL (≈ 10.7 µM); MBC ([8]; Salmonella enterica): 6.25 µg/mL (≈ 10.7 µM); MIC ([9]; Salmonella enterica): 6.25 µg/mL (≈ 10.7 µM); MBC ([10]; Salmonella enterica): 6.25 µg/mL (≈ 10.7 µM)
